ChEMBL document CHEMBL3244336, “Antitumor agents. 1. 1,4-Bis[(aminoalkyl)amino]-9,10-anthracenediones” (J Med Chem, 1979)
Calls of active or inactive are those of the source. The calls are words filed in the database; no cut-off is given here.

Assays:
[1] = system: P388; test: Antitumor activity against mouse P388 cells allografted in mouse assessed as increase of median life span at 300 mg/kg, ip on day 1, 5 and 9 measured up to 60 days relative to control; type: functional; settings: route intraperitoneal
Procedure, shortened: (§1)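 BDF1 or CDF1 mice inoculated ip with ascitic P388 leukemia cells. Dosing ip on days 1, 5 and 9. Deaths recorded for 60 days; % increase in median life span over controls. "Cures" are survivors/total at 60 days.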

[2] = system: P388; test: Antitumor activity against mouse P388 cells allografted in mouse assessed as disease cure at 300 mg/kg, ip on day 1, 5 and 9 measured up to 60 days; type: functional, organism-based; parameters: dose 300 mg/kg
Procedure, shortened: (§2)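 BDF1 or CDF1 mice inoculated ip with ascitic P388 leukemia cells, dosed ip on days 1, 5 and 9. Deaths recorded for 60 days; "cures" taken as number of survivors/total at 60 days.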

[3] = system: B16; test: Antitumor activity against mouse B16 cells allografted in BDF1 mouse assessed as increase of median life span at 50 mg/kg, ip on day 1 to 9 measured up to 80 days relative to control; type: functional; settings: route intraperitoneal
Procedure, shortened: (§3)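 BDF1 mice implanted ip with a homogenate from 0.05 g of B16 tumor. Test agent given ip on days 1-9. Deaths recorded for 80 days. Result is % increase in median life span over untreated controls. "Cures" are survivors/total at 80 days.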

[4] = system: B16; test: Antitumor activity against mouse B16 cells allografted in BDF1 mouse assessed as disease cure at 50 mg/kg, ip on day 1 to 9 measured up to 80 days; type: functional, organism-based; parameters: dose 50 mg/kg
Procedure, shortened: (§4)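 BDF1 mice implanted ip with homogenate from 0.05 g of B16 tumor, then dosed ip on days 1-9. Deaths recorded for 80 days; "cures" scored as survivors/total at 80 days.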

[5] = system: P388; test: Antitumor activity against mouse P388 cells allografted in mouse assessed as increase of median life span at 200 mg/kg, ip on day 1, 5 and 9 measured up to 60 days relative to control; type: functional; settings: route intraperitoneal; procedure, shortened: as §1
[6] = system: B16; test: Antitumor activity against mouse B16 cells allografted in BDF1 mouse assessed as increase of median life span at 200 mg/kg, ip on day […] measured up to 80 days relative to control; type: functional; settings: route intraperitoneal
[7] = system: P388; test: Antitumor activity against mouse P388 cells allografted in mouse assessed as increase of median life span at 400 mg/kg, ip on day 1 to 9 measured up to 60 days relative to control; type: functional; settings: route intraperitoneal
Procedure, shortened: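 BDF1 or CDF1 mice inoculated ip with ascitic P388 leukemia cells. Dosing ip on days 1-9. Deaths followed for 60 days; % increase in median life span over controls.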

[8] = system: P388; test: Antitumor activity against mouse P388 cells allografted in mouse assessed as disease cure at 400 mg/kg, ip on day 1 to 9 measured up to 60 days; type: functional, organism-based; parameters: dose 400 mg/kg
Procedure, shortened: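 P388 ascitic leukemia cells given ip to BDF1 or CDF1 mice; ip dosing on days 1-9. Deaths followed for 60 days, cures expressed as survivors/total at 60 days.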

[9] = system: B16; test: Antitumor activity against mouse B16 cells allografted in BDF1 mouse assessed as increase of median life span at 400 mg/kg, ip on day 1 to 9 measured up to 80 days relative to control; type: functional; settings: route intraperitoneal; procedure, shortened: as §3
[10] = system: B16; test: Antitumor activity against mouse B16 cells allografted in BDF1 mouse assessed as disease cure at 400 mg/kg, ip on day 1 to 9 measured up to 80 days; type: functional, organism-based; parameters: dose 400 mg/kg; procedure, shortened: as §4
[11] = system: P388; test: Antitumor activity against mouse P388 cells allografted in mouse assessed as increase of median life span at 6.2 mg/kg, ip on day 1, 5 and 9 measured up to 60 days relative to control; type: functional; settings: route intraperitoneal; procedure, shortened: as §1
[12] = system: P388; test: Antitumor activity against mouse P388 cells allografted in mouse assessed as disease cure at 6.2 mg/kg, ip on day 1, 5 and 9 measured up to 60 days; type: functional, organism-based; parameters: dose 6.2 mg/kg; procedure, shortened: as §2
[13] = system: B16; test: Antitumor activity against mouse B16 cells allografted in BDF1 mouse assessed as disease cure at 3.1 mg/kg, ip on day 1 to 9 measured up to 80 days; type: functional, organism-based; parameters: dose 3.1 mg/kg; procedure, shortened: as §4
[14] = system: B16; test: Antitumor activity against mouse B16 cells allografted in BDF1 mouse assessed as increase of median life span at 3.1 mg/kg, ip on day 1 to 9 measured up to 80 days relative to control; type: functional; settings: route intraperitoneal; procedure, shortened: as §3
[15] = system: P388; test: Antitumor activity against mouse P388 cells allografted in mouse assessed as increase of median life span at 12.5 mg/kg, ip on day 1, 5 and 9 measured up to 60 days relative to control; type: functional; settings: route intraperitoneal; procedure, shortened: as §1
[16] = system: P388; test: Antitumor activity against mouse P388 cells allografted in mouse assessed as increase of median life span at 250 mg/kg, ip on day 1, 5 and 9 measured up to 60 days relative to control; type: functional; settings: route intraperitoneal; procedure, shortened: as §1
[17] = system: P388; test: Antitumor activity against mouse P388 cells allografted in mouse assessed as disease cure at 250 mg/kg, ip on day 1, 5 and 9 measured up to 60 days; type: functional, organism-based; parameters: dose 250 mg/kg; procedure, shortened: as §2
[18] = system: P388; test: Antitumor activity against mouse P388 cells allografted in mouse assessed as increase of median life span at 25 mg/kg, ip on day 1, 5 and 9 measured up to 60 days relative to control; type: functional; settings: route intraperitoneal; procedure, shortened: as §1
[19] = system: P388; test: Antitumor activity against mouse P388 cells allografted in mouse assessed as disease cure at 25 mg/kg, ip on day 1, 5 and 9 measured up to 60 days; type: functional, organism-based; parameters: dose 25 mg/kg; procedure, shortened: as §2
[20] = system: B16; test: Antitumor activity against mouse B16 cells allografted in BDF1 mouse assessed as increase of median life span at 6.2 mg/kg, ip on day 1 to 9 measured up to 80 days relative to control; type: functional; settings: route intraperitoneal; procedure, shortened: as §3
[21] = system: B16; test: Antitumor activity against mouse B16 cells allografted in BDF1 mouse assessed as disease cure at 6.2 mg/kg, ip on day 1 to 9 measured up to 80 days; type: functional, organism-based; parameters: dose 6.2 mg/kg; procedure, shortened: as §4
[22] = system: Lewis lung carcinoma cell line; test: Antitumor activity against mouse LLC cells subcutaneously implanted in mouse; type: functional, cell-based
[23] = system: Lewis lung carcinoma cell line; test: Antitumor activity against mouse LLC cells intravenously implanted in mouse; type: functional, cell-based

With `O=C1c2c(O)ccc(O)c2C(=O)c2c(NCCN3CCCCC3)ccc(NCCN3CCCCC3)c21` the ILS at 300 mg/kg [1] was 40%, the Activity [2] was “inactive” and the ILS at 50 mg/kg [3] was 0%. For the same compound, the Activity [4] was “inactive”.
In the case of `O=C1c2c(O)ccc(O)c2C(=O)c2c(NCCN(CCO)CCO)ccc(NCCN(CCO)CCO)c21`, the ILS at 200 mg/kg [5] was 306% and the ILS at 200 mg/kg [6] was 212%.
For `O=C1c2ccccc2C(=O)c2c(NCCN3CCOCC3)ccc(NCCN3CCOCC3)c21`, the ILS at 400 mg/kg [7] was 119%, the Activity [8] was “inactive” and the ILS at 400 mg/kg [9] was 33%. The Activity [10] was “inactive”.
With `CNCCNc1ccc(NCCNC)c2c1C(=O)c1c(O)ccc(O)c1C2=O` the ILS at 6.2 mg/kg [11] was 118%, the Activity [12] was “inactive” and the Activity [13] was “inactive”. The ILS at 3.1 mg/kg [14] was 210%.
`CC(O)CNCCNc1ccc(NCCNCC(C)O)c2c1C(=O)c1c(O)ccc(O)c1C2=O` (stereo not drawn) gave an ILS at 12.5 mg/kg [15] of 255% and an ILS at 3.1 mg/kg [14] of 240%.
`O=C1c2ccccc2C(=O)c2c(NCCc3ccccn3)ccc(NCCc3ccccn3)c21` was tested, and the ILS at 250 mg/kg [16] was 0% and the Activity [17] was “inactive”.
In the case of `NCCCNc1ccc(NCCCN)c2c1C(=O)c1c(O)ccc(O)c1C2=O`, the ILS at 25 mg/kg [18] was 83%, the Activity [19] was “inactive” and the ILS at 6.2 mg/kg [20] was 87%. For the same compound, the Activity [21] was “inactive”.
For `O=C1c2c(O)ccc(O)c2C(=O)c2c(NCCNCCO)ccc(NCCNCCO)c21`, the Activity [22] was “inactive” and the Activity [23] was “inactive”.
In the case of `CN(C)CCCCNc1ccc(NCCCCN(C)C)c2c1C(=O)c1ccccc1C2=O`, the ILS at 250 mg/kg [16] was 0% and the Activity [17] was “inactive”.
For `CN(C)CCNc1ccc(NCCN(C)C)c2c1C(=O)c1ccc(C(=O)O)cc1C2=O`, the ILS at 250 mg/kg [16] was 0% and the Activity [17] was “inactive”.
